Measurements: ChEMBL document CHEMBL1149666, “Novel 1-(azacyclyl)-3-arylsulfonyl-1H-pyrrolo[2,3-b]pyridines as 5-HT6 agonists and antagonists” (Bioorg Med Chem, 2007)

Tests used:
[1] = biological target: T1, 5-hydroxytryptamine receptor 6 (Homo sapiens, UniProt P50406); assay: Displacement of [3H]LSD from cloned human 5HT6 expressed in HeLa cells; type: cell-based
How it was run: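 Radioligand binding used [3H]-LSD on human-cloned 5-HT6 receptors stably transfected in HeLa cells. Ki values were determined in triplicate.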

[2] = biological target: T1, 5-hydroxytryptamine receptor 6; assay: Agonist activity at human 5HT6 expressed in HeLa cells assessed as intracellular cAMP level by radioimmunoassay; type: functional, cell-based
[3] = biological target: T1, 5-hydroxytryptamine receptor 6; assay: Antagonist activity at human 5HT6 expressed in HeLa cells assessed as intracellular cAMP level by radioimmunoassay; type: functional, cell-based
How it was run: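 Stably transfected h5-HT6 HeLa cells were washed in Krebs buffer and preincubated 5 min at 37 °C in Krebs with 500 μM IBMX. Test compound was then added at 0.1–10000 nM for 10 min at 37 °C. The reaction was stopped with 0.5 M perchloric acid, and intracellular cAMP was measured by scintillation proximity RIA. IC50 and Imax were determined in triplicate.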

T1 sequence (P50406 whole entry): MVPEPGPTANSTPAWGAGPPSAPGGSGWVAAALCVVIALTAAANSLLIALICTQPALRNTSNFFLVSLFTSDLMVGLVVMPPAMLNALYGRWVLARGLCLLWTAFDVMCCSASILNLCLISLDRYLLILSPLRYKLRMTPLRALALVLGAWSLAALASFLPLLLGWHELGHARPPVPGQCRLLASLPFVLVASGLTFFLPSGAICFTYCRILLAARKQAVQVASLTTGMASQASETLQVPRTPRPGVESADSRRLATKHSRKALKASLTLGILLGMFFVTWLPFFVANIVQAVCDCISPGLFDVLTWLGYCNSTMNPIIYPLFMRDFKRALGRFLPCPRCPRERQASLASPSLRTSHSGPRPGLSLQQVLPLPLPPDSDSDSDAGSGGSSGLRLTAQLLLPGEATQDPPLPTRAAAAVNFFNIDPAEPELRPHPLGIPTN

| Ki [1] [nM] | EC50 [2] [nM] | IC50 [3] [nM] | %max [3] [%] | Imax [3] [%] | Compound |
| --- | --- | --- | --- | --- | --- |
| 3.2 | 50 | – | – | – | CCN1CCCC(n2cc(S(=O)(=O)c3ccc(Cl)s3)c3cccnc32)C1 (configuration not stated) |
| 1.9 | 71 | – | – | – | CN1CCCC(n2cc(S(=O)(=O)c3ccc(Cl)s3)c3cccnc32)C1 (configuration not stated) |
| 1.2 | 98 | – | – | – | O=S(=O)(c1ccc(Cl)s1)c1cn(C2CCCNC2)c2ncccc12 (configuration not stated) |
| 1.4 | – | 10 | – | – | CCN1CCC(n2cc(S(=O)(=O)c3c(Cl)nc4sccn34)c3cccnc32)C1 (configuration not stated) |
| 2 | – | 50 | 100 | – | O=S(=O)(c1ccccc1F)c1cn(C2CCNC2)c2ncccc12 (configuration not stated) |
| 4.9 | 47 | – | – | – | O=S(=O)(c1ccccc1)c1cn(C2CCCNC2)c2ncccc12 (configuration not stated) |
| 1.5 | – | 142 | 85 | – | CN1CCC(n2cc(S(=O)(=O)c3cccc(Cl)c3)c3cccnc32)C1 (configuration not stated) |
| 2 | – | 50 | – | 100 | O=S(=O)(c1ccccc1F)c1cn(C2CCCNC2)c2ncccc12 (configuration not stated) |
| 1.3 | 520 | – | – | – | O=S(=O)(c1cccc(C(F)(F)F)c1)c1cn(C2CCNC2)c2ncccc12 (configuration not stated) |
| 3.9 | 38.7 | – | – | – | CN1CCCC(n2cc(S(=O)(=O)c3cc(Cl)cc(Cl)c3)c3cccnc32)C1 (configuration not stated) |
| 8.5 | 1650 | – | – | – | O=S(=O)(c1ccc(F)cc1)c1cn(C2CCNC2)c2ncccc12 (configuration not stated) |
| 13.5 | 67 | – | – | – | CCN1CCCC(n2cc(S(=O)(=O)c3cc(Cl)cc(Cl)c3)c3cccnc32)C1 (configuration not stated) |
| 1.3 | 30 | – | – | – | O=S(=O)(c1cccc(Cl)c1)c1cn(C2CCCNC2)c2ncccc12 (configuration not stated) |
| 0.7 | 66 | – | – | – | O=S(=O)(c1cn(C2CCCNC2)c2ncccc12)c1c(Cl)nc2sccn12 (configuration not stated) |
| 5.6 | – | 186 | 69 | – | CN1CCC(n2cc(S(=O)(=O)c3ccccc3F)c3cccnc32)C1 (configuration not stated) |
| 3.6 | – | 26 | – | 58 | CCN1CCCC(n2cc(S(=O)(=O)c3ccccc3)c3cccnc32)C1 (configuration not stated) |
| 2 | 25 | – | – | – | CN1CCCC(n2cc(S(=O)(=O)c3c(Cl)nc4sccn34)c3cccnc32)C1 (configuration not stated) |
| 1.7 | – | 8 | – | – | CC(C)N1CCCC(n2cc(S(=O)(=O)c3c(Cl)nc4sccn34)c3cccnc32)C1 (configuration not stated) |
| 3.4 | 172 | – | – | – | CC(C)N1CCCC(n2cc(S(=O)(=O)c3cccc(F)c3)c3cccnc32)C1 (configuration not stated) |
| – | 80 | – | – | – | O=S(=O)(c1cn(C2CCNC2)c2ncccc12)c1c(Cl)nc2sccn12 (configuration not stated) |
| 4.3 | – | 135 | 96 | – | O=S(=O)(c1ccc(Br)cc1)c1cn(C2CCNC2)c2ncccc12 (configuration not stated) |
| 33.5 | – | 70 | – | 71 | CCN1CCCC(n2cc(S(=O)(=O)c3ccc(Cl)cc3)c3cccnc32)C1 (configuration not stated) |
| 6.1 | 297 | – | – | – | O=S(=O)(c1cc(Cl)cc(Cl)c1)c1cn(C2CCCNC2)c2ncccc12 (configuration not stated) |
| 0.9 | – | 23 | 98 | – | CN1CCC(n2cc(S(=O)(=O)c3cccc(Br)c3)c3cccnc32)C1 (configuration not stated) |
| 2.5 | 2030 | – | – | – | CN1CCC(n2cc(S(=O)(=O)c3ccccc3)c3cccnc32)C1 (configuration not stated) |

| Ki [1] [nM] | EC50 [2] [nM] | IC50 [3] [nM] | %max [3] [%] | Imax [3] [%] | Compound |
| --- | --- | --- | --- | --- | --- |
| 9.4 | – | 492 | – | 77 | CC(C)N1CCCC(n2cc(S(=O)(=O)c3cccc(Br)c3)c3cccnc32)C1 (configuration not stated) |
| 8.3 | – | 132 | 89 | – | CCN1CCC(n2cc(S(=O)(=O)c3cccc(F)c3)c3cccnc32)C1 (configuration not stated) |
| 1.3 | 35 | – | – | – | O=S(=O)(c1cccc(Br)c1)c1cn(C2CCNC2)c2ncccc12 (configuration not stated) |
| 1.5 | 1680 | – | – | – | O=S(=O)(c1cccc(Cl)c1)c1cn(C2CCNC2)c2ncccc12 (configuration not stated) |
| 4.6 | 273 | – | – | – | O=S(=O)(c1cccc(C(F)(F)F)c1)c1cn(C2CCCNC2)c2ncccc12 (configuration not stated) |
| 2.7 | 278 | – | – | – | O=S(=O)(c1cccc(F)c1)c1cn(C2CCNC2)c2ncccc12 (configuration not stated) |
| 0.8 | – | 26 | – | – | CN1CCC(n2cc(S(=O)(=O)c3c(Cl)nc4sccn34)c3cccnc32)C1 (configuration not stated) |
| 0.7 | 34 | – | – | – | CCN1CCCC(n2cc(S(=O)(=O)c3c(Cl)nc4sccn34)c3cccnc32)C1 (configuration not stated) |
| 7.6 | – | 682 | – | 76 | O=S(=O)(c1ccc(Cl)cc1)c1cn(C2CCCNC2)c2ncccc12 (configuration not stated) |
| 5.7 | – | 643 | 100 | – | O=S(=O)(c1cn(C2CCNC2)c2ncccc12)c1cccc2cccnc12 (configuration not stated) |
| 11 | – | 56 | 75 | – | CCN1CCC(n2cc(S(=O)(=O)c3ccccc3)c3cccnc32)C1 (configuration not stated) |
| 5.5 | – | 340 | 94 | – | O=S(=O)(c1ccc(Cl)cc1)c1cn(C2CCNC2)c2ncccc12 (configuration not stated) |
| 2.4 | 67 | – | – | – | O=S(=O)(c1cccc(F)c1)c1cn(C2CCCNC2)c2ncccc12 (configuration not stated) |
| 12 | 414 | – | – | – | O=S(=O)(c1ccc(C(F)(F)F)cc1)c1cn(C2CCCNC2)c2ncccc12 (configuration not stated) |
| 4.2 | – | 95 | 98 | – | CN1CCC(n2cc(S(=O)(=O)c3ccc(Cl)cc3)c3cccnc32)C1 (configuration not stated) |
| 11.5 | – | 28 | – | 63 | CN1CCCC(n2cc(S(=O)(=O)c3ccc(Cl)cc3)c3cccnc32)C1 (configuration not stated) |
| 3.3 | – | 120 | 93 | – | CCN1CCC(n2cc(S(=O)(=O)c3cccc(Cl)c3)c3cccnc32)C1 (configuration not stated) |
| 3.8 | 72 | – | – | – | O=S(=O)(c1cccc(Br)c1)c1cn(C2CCCNC2)c2ncccc12 (configuration not stated) |
| 3.7 | 50 | – | – | – | O=S(=O)(c1ccccc1Cl)c1cn(C2CCCNC2)c2ncccc12 (configuration not stated) |
| 5 | – | 213 | 85 | – | CN1CCC(n2cc(S(=O)(=O)c3ccc(F)cc3)c3cccnc32)C1 (configuration not stated) |
| 4.7 | 306 | – | – | – | CN1CCCC(n2cc(S(=O)(=O)c3cccc(F)c3)c3cccnc32)C1 (configuration not stated) |
| 11.1 | – | 338 | – | 74 | CC(C)N1CCCC(n2cc(S(=O)(=O)c3ccc(Cl)cc3)c3cccnc32)C1 (configuration not stated) |
| 2.1 | 49 | – | – | – | CN1CCCC(n2cc(S(=O)(=O)c3cccc(C(F)(F)F)c3)c3cccnc32)C1 (configuration not stated) |
| 2.2 | – | 91 | 91 | – | CN1CCC(n2cc(S(=O)(=O)c3ccccc3Cl)c3cccnc32)C1 (configuration not stated) |
